# INS-1E rescue – rescue of cytokine-induced death in INS-1E beta cells | INS-1E cytokine-induced death, ATP luminescence, 48 h; normalised: neutral wells 0, positive control 100 | 0.1% of 20,000 active | protection from cytokine-induced ATP loss, % at 10 µM;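 active = mean replicate protection from cytokine-induced ATP loss at least 50% and at least 75% of replicates each reaching 50%; inconclusive = meets only one of the two criteria, mean or replicate share; inactive = fails both the mean and replicate share criteria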
#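 Material: INS-1E rat cells; Quantity: 8000 cells/well; Buffer or medium: phenol-red-free RPMI with 5% fetal bovine serum; Probe or stimulus: cytokine cocktail of IFN-γ, TNF-α and IL-1β; Compound dosing: single test concentration per compound, delivered by pin transfer; Incubation: 48 h co-treatment, 10 min post-lysis read; Signal: CellTiter-Glo luminescence.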
# A1 apoptosis 2 – blocks A1, raising caspase activity | caspase activation, % (concentration not given with the values) | MEF A1-2A-BIM cells, caspase-Glo luminescence, 3 h; percent of clofoctol response, DMSO zero | 24,000 tested, under 10 active | AID 2465; in the data active = caspase activation above about 5.9%; inconclusive = no clear call, values can overlap the other calls; inactive = below about 2.2%
#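 Evaluation: Caspase-3/7 activity from luminescence increase | Assay system: A1-2A-BIM mouse embryonic fibroblasts | Quantity: 2500 MEF cells/well | Medium: RPMI-1640 plus 10% FBS | Detection: Caspase-Glo 3/7 luminescence, 1 h at room temperature | Dosing: 50 nL compound per well, pinned | Timing: Cells settled overnight, compound exposure 3 h at 37 °C, 5% CO2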
# T cruzi HTS – inhibitors of intracellular Trypanosoma cruzi; 4.9% of 22,000 active; AID 651903; intracellular Trypanosoma cruzi in host cells, plate reader; activity score (inhibition), % at 5.01 µM; in the data active = activity score above about 55%; inconclusive = no clear call, values can overlap the other calls;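 note: parasites and compound incubated about four days before reading; 0% = median of neutral control wells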
# Active calls of the source: *; ? = inconclusive; . = no result given. Many of the other results were omitted from the sample, so hits are more common in it than they were.
SMILES,INS-1E rescue,A1 apoptosis 2,T cruzi HTS
Cc1ccc(S(=O)(=O)Nc2cccc3c2O[C@@H](CN(C)Cc2ccc(Oc4ccccc4)cc2)[C@@H](C)CN([C@H](C)CO)C3=O)cc1,-64.2,0.1,64.6*
C[C@@H]1CN([C@@H](C)CO)C(=O)c2cccc(NC(=O)c3ccncc3)c2O[C@@H]1CN(C)Cc1ccc(-c2ccccc2)cc1,-21.6,.,58.5*
Cc1ccc(S(=O)(=O)Nc2ccc3c(c2)CC(=O)N([C@H](C)CO)C[C@H](C)[C@H](CN(C)Cc2ccc(Cl)c(Cl)c2)O3)cc1,-3.7,-0.4,21.1
C[C@H](CO)N1C[C@H](C)[C@H](CN(C)Cc2ccc(C(F)(F)F)cc2)Oc2ccc(NC(=O)Nc3cccc4ccccc34)cc2C1=O,.,1.3,49.5
C[C@@H]1CN([C@H](C)CO)C(=O)c2cccc(NS(=O)(=O)c3ccc(F)cc3)c2O[C@H]1CN(C)Cc1ccc(-c2ccccc2)cc1,4.6,.,5.8
Cc1ccc(S(=O)(=O)Nc2ccc3c(c2)CC(=O)N([C@H](C)CO)C[C@H](C)[C@@H](CN(C)S(=O)(=O)c2ccc(Cl)cc2)O3)cc1,.,-0.3,.
COc1ccc(CN(C)C[C@@H]2Oc3c(NC(=O)c4ccncc4)cccc3C(=O)N([C@H](C)CO)C[C@H]2C)cc1,3.6,1.3,76.3*
C[C@H]1CN([C@@H](C)CO)C(=O)Cc2cc(NC(=O)Nc3ccccc3)ccc2O[C@H]1CN(C)Cc1ccc(C(F)(F)F)cc1,-47.2,.,66.9*
C[C@H]1CN([C@@H](C)CO)C(=O)Cc2cc(NC(=O)Nc3ccccc3)ccc2O[C@H]1CN(C)Cc1ccc(Oc2ccccc2)cc1,-15.9,.,-3.9
CC(C)NC(=O)N(C)C[C@@H]1OCCCC[C@@H](C)Oc2ccc(NC(=O)CCC(F)(F)F)cc2C(=O)N([C@H](C)CO)C[C@H]1C,.,0.4,.
C[C@H](CO)N1C[C@H](C)[C@H](CN(C)CC2CCCCC2)Oc2ccc(NC(=O)Nc3ccc(F)cc3)cc2CC1=O,4.9,0.3,41.8
C[C@H](CO)N1C[C@H](C)[C@H](CN(C)Cc2ccncc2)Oc2c(NS(=O)(=O)c3cccs3)cccc2C1=O,0.1,.,-4.4
C[C@H]1CCCCO[C@@H](CN(C)Cc2ccc(C(F)(F)F)cc2)[C@@H](C)CN([C@@H](C)CO)C(=O)c2cc(NC(=O)Cc3ccccc3)ccc2O1,.,0.2,.
COc1ccc(NC(=O)N(C)C[C@@H]2Oc3c(NS(=O)(=O)c4ccccc4)cccc3C(=O)N([C@H](C)CO)C[C@H]2C)cc1,6.9,0.4,3.4
Cc1noc(C)c1S(=O)(=O)N(C)C[C@H]1Oc2c(NC(=O)c3nc4ccccc4s3)cccc2C(=O)N([C@H](C)CO)C[C@H]1C,-18.7,-1.5,35.7
C[C@@H]1CN([C@@H](C)CO)C(=O)c2cccc(NC(=O)Nc3ccc(C(F)(F)F)cc3)c2O[C@H]1CN(C)Cc1ccc(Oc2ccccc2)cc1,-54.9,-1.0,52.4
COc1ccc(S(=O)(=O)Nc2ccc3c(c2)CC(=O)N([C@@H](C)CO)C[C@@H](C)[C@@H](CN(C)S(=O)(=O)c2ccc(C)cc2)O3)cc1,7.0,.,63.1*
C[C@@H]1CN([C@@H](C)CO)C(=O)Cc2cc(NS(=O)(=O)c3ccc(F)cc3)ccc2O[C@H]1CN(C)Cc1ccccc1,.,-0.5,.
C[C@@H]1CN([C@@H](C)CO)C(=O)Cc2cc(NC(=O)NC3CCCCC3)ccc2O[C@@H]1CN(C)Cc1ccc(Oc2ccccc2)cc1,-17.3,.,53.0
COc1ccc(CN(C)C[C@H]2Oc3ccc(NC(=O)Cc4cn(C)c5ccccc45)cc3CC(=O)N([C@@H](C)CO)C[C@H]2C)cc1,-9.1,0.2,32.0
C[C@@H]1CN([C@H](C)CO)C(=O)Cc2cc(N(C)C)ccc2O[C@H]1CN(C)Cc1ccc2c(c1)OCO2,-8.5,1.7,68.7*
C[C@@H]1CN([C@@H](C)CO)C(=O)c2cccc(NC(=O)Nc3ccc(F)cc3)c2O[C@@H]1CN(C)Cc1ccc(C(=O)Nc2ccccc2N)cc1,19.1,-3.7,69.8*
Cc1nnc(Sc2ccc(/C=N/NC(=O)c3cccc(C(=O)NO)c3)o2)n1C,3.8,.,-23.0
Cc1ccc(S(=O)(=O)Nc2ccc3c(c2)C(=O)N([C@H](C)CO)C[C@H](C)[C@H](CN(C)Cc2ccc(Cl)c(Cl)c2)OCCCC[C@@H](C)O3)cc1,-45.2,.,76.9*
C[C@H]1CN([C@@H](C)CO)C(=O)Cc2cc(NS(=O)(=O)c3ccc(Cl)cc3)ccc2O[C@@H]1CN(C)Cc1ccc(C(F)(F)F)cc1,4.7,.,71.6*
SMILES,INS-1E rescue,A1 apoptosis 2,T cruzi HTS
CNC[C@H]1Oc2ccc(NC(=O)NC(C)C)cc2CC(=O)N([C@H](C)CO)C[C@H]1C,2.8,0.8,-34.8
C[C@H]1CN([C@@H](C)CO)C(=O)c2cc(NS(=O)(=O)c3ccc(Cl)cc3)ccc2O[C@H]1CN(C)Cc1ccc(C(=O)Nc2ccccc2N)cc1,37.1,.,73.0*
C[C@@H]1CN([C@H](C)CO)C(=O)Cc2cc(NC(=O)C3CCCCC3)ccc2O[C@H]1CN(C)Cc1ccc(Oc2ccccc2)cc1,-74.8,.,76.1*
Cc1noc(C)c1S(=O)(=O)Nc1ccc2c(c1)CC(=O)N([C@@H](C)CO)C[C@H](C)[C@H](CN(C)Cc1ccccc1)O2,4.8,-0.3,1.6
C[C@@H]1CN([C@@H](C)CO)C(=O)CCCn2cc(nn2)CO[C@@H]1CN(C)C,.,-0.2,-4.7
COc1ccc([Si](C)(C)[C@@H]2[C@@H](CCO)O[C@]3(C(=O)N(Cc4ccc(N5CCC5=O)cc4)c4ccccc43)[C@H]2C)cc1,.,-0.8,.
O=C(NO)c1cccc(C(=O)N/N=C/c2cc(O)ccc2[N+](=O)[O-])c1,7.0,.,-11.8
C[C@@H]1CN([C@@H](C)CO)C(=O)c2cc(NC(=O)Nc3cccc4ccccc34)ccc2O[C@@H]1CN(C)Cc1ccc(C(F)(F)F)cc1,.,.,59.2*
Cc1noc(C)c1S(=O)(=O)Nc1ccc2c(c1)CC(=O)N([C@@H](C)CO)C[C@H](C)[C@H](CN(C)Cc1ccc(C(F)(F)F)cc1)O2,1.6,.,41.4
COCCCN1C(=O)[C@@]2(Cc3ccccc31)c1ccccc1C(=O)N(Cc1ccccc1)[C@H]2c1ccc(CO)cc1,.,0.8,.
C[C@H]1CN([C@@H](C)CO)C(=O)c2cc(NC(=O)Cc3cn(C)c4ccccc34)ccc2O[C@@H]1CN(C)Cc1ccc(-c2ccccc2)cc1,-10.3,1.4,74.8*
C[C@@H]1CN([C@H](C)CO)C(=O)Cc2cc(NC(=O)Nc3ccccc3)ccc2O[C@@H]1CN(C)Cc1ccccc1,-1.9,.,5.0
C[C@H](CO)N1C[C@H](C)[C@H](CN(C)Cc2ccccc2)Oc2ccc(NC(=O)Nc3ccc(F)cc3)cc2CC1=O,-9.0,0.0,-40.3
C[C@H]1CN([C@@H](C)CO)C(=O)c2cccc(NC(=O)c3ccncc3)c2O[C@@H]1CN(C)Cc1ccc(Oc2ccccc2)cc1,-14.0,-0.7,78.2*
O=S(=O)(c1ccc2ccccc2c1)N1CCN(Cc2ccc(OCCO)cc2)CC1,.,0.9,.

# Screening results (PubChem)
